# Assay outcomes deposited in PubChem by several laboratories.
# GPR7 antagonist: blocks human GPR7 receptor signaling; P48145; GPR7-expressing cells, fluorescence antagonist assay; inhibition, % at 4.4 µM; hit rate 1.1% among 290,000; in the data active = inhibition above about 16%, passing the limit was not always enough;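 also: cells stimulated with the agonist NPW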
# Target sequence (P48145 whole entry, looked up): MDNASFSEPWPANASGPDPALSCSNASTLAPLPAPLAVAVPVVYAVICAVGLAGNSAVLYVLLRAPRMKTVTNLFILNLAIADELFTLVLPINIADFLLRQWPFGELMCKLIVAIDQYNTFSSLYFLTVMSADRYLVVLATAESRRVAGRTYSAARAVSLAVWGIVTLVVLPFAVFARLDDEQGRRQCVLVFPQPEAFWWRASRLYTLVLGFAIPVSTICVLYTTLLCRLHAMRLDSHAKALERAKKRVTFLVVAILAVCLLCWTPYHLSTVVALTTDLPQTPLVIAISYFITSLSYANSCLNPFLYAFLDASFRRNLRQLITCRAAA
# TAAR1 antag: human TAAR1 antagonism; AID 624466; CHO RD-HGA16 TAAR1, Fluo-8 calcium fluorescence, antagonist; inhibition, % at 3 µM; Q96RJ0; hit rate 1.5% among 360,000;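 active = inhibition above a per-plate cutoff, the mean inhibition of test compounds on that plate plus 3 SD, cut at about 49% in these data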
# Target sequence (Q96RJ0 whole entry, looked up): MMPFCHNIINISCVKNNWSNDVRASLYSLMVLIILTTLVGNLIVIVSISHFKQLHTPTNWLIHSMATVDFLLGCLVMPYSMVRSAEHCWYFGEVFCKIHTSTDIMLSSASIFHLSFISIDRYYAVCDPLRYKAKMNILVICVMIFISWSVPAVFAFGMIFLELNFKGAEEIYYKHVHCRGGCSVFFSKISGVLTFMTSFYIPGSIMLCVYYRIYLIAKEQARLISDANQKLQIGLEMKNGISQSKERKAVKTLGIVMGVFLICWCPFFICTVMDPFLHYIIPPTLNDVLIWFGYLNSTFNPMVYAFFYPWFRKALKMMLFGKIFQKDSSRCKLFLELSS
#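 Assay system: RD-HGA16 CHO cells with stable hTAAR1 and Gα16 / Reagent: EC80 β-phenethylamine stimulus / Doses: 3 µM, single point / Timing: dye loading 75 min at 37 °C, then 30 min room temperature / Measured by: Fluo-8 intracellular calcium dye fluorescence, real-time kinetic reads / Controls: vehicle wells and EC80 agonist wells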
# MPTP inh: inhibitors of mitochondrial permeability transition pore | isolated mouse mitochondria, Ca2+ swelling absorbance, 30 min | hit rate 1.4% among 360,000 | AID 602449 | inhibition, % at 10 µM;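 active = inhibition of 50% or more, scaled per plate between neutral and stimulator controls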
# DAGLB inh: diacylglycerol lipase beta (human) inhibition | Q8NCG7 | HEK293T DAGLB membrane lysate, EnzChek fluorogenic substrate | inhibition, % at 5.17 µM | hit rate 0.059% among 340,000 | AID 504411; in the data active = inhibition above about 34%
# TAAR1 ag: agonists of human TAAR1. CHO RD-HGA16 TAAR1, Fluo-8 calcium fluorescence; vehicle wells 0%, saturating PEA agonist 100%. activation, % at 3 µM. hit rate 0.99% among 360,000. AID 624467;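 active = activation above the mean activation of all test compounds in the run plus 3 SD, cut at about 38% in these data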
#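 Assay system: CHO-derived RD-HGA16 cells with stable Gα16 and human TAAR1; timing: 17-24 h seeding, 75 min 37 °C dye, 30 min RT; read-out: % activation from peak over basal fluorescence ratio, DMSO-to-PEA scaled; measured by: kinetic Fluo-8 calcium fluorescence; benchmarks: low control DMSO, high control PEA (EC100); doses: 3 µM single concentration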
# nonsel antag count: nonselective antagonism, TAAR1 counter-screen | shares compounds with TAAR1 antag | counterscreen cell line, calcium fluorescence, antagonist mode | inhibition, % at 3 µM | hit rate 77% among 2,400 | AID 651780; in the data active = inhibition above about 22%;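 also: CHO-Ga16 host cells stimulated with ATP at an EC80 level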
# TAAR1 antag conf: human TAAR1 antagonism, confirmed. shares compounds with TAAR1 antag. TAAR1-expressing cells, fluorescence antagonist read-out. inhibition, % at 3 µM. hit rate 40% among 2,400; in the data active = inhibition above about 49%;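 also: CHO-Ga16 host cells challenged with agonist PEA near its EC80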
# Ga16 nonsel ag: nonselective Ga16 agonist in TAAR1 antagonist counter-screen; shares compounds with TAAR1 antag; Ga16-expressing cells, calcium fluorescence, agonist counterscreen; activation, % at 3 µM; hit rate 18% among 2,400; AID 651953; in the data active = activation above about 12%
# TAAR1 ag count: activates human TAAR1 in antagonist counter-screen; shares compounds with TAAR1 antag; hTAAR1 cell line, fluorescence activation, agonist mode; activation, % at 3 µM; hit rate 2% among 2,400; AID 651955; in the data active = activation above about 37%;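 also: CHO cells stably expressing TAAR1 with calcium dye readout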
# A number is an active result; - = inactive; . = no result shown. Sampled rows, rich in hits. Any-hit rate of the full collection: about 4%.
SMILES,GPR7 antagonist,TAAR1 antag,MPTP inh,DAGLB inh,TAAR1 ag,nonsel antag count,TAAR1 antag conf,Ga16 nonsel ag,TAAR1 ag count
C[C@H](CO)N1C[C@H](C)[C@@H](CN(C)C(=O)Nc2ccc(C(F)(F)F)cc2)OCc2cn(nn2)CCCC1=O,.,-,.,.,-,.,.,.,.
Cc1c(N/N=C(\C#N)C(=O)c2ccc(Cl)cc2)c(=O)n(-c2ccccc2)n1C,-,-,-,-,-,.,.,.,.
CCOC(=O)CN(C(=O)COc1nc(-c2ccccc2)cc(C)c1C#N)c1cccc(OC)c1,-,55,-,-,-,25,-,-,-
CCCc1cc(C(=O)Nc2ccc(C(=O)c3ccc(C)cc3)cc2)n(C)n1,-,64,-,-,-,29,49,-,-
NC(CCc1ccccc1)c1csc(NC(=O)NCCc2ccccc2)n1 (centres undefined),.,-,-,.,-,.,.,.,.
COc1cc2c(cc1OC)CN(C(=S)Nc1ccc(Cl)cc1)CC2,-,57,-,-,-,-,53,12,-
CN(C)c1ccc(C(C(=O)NCc2ccccc2)N(Cc2ccco2)C(=O)c2snc(C(N)=O)c2N)cc1 (centres undefined),-,71,-,-,-,27,58,-,-
CCOC(=O)N1CCN(Cc2nc3ccc([N+](=O)[O-])cc3c(=O)n2-c2ccccc2F)CC1,-,71,-,-,-,-,-,-,-
CN(CC(=O)Nc1ccc2c(c1)OCO2)S(=O)(=O)c1cccs1,-,-,-,-,-,.,.,.,.
COc1ccc(Cn2c(C)cc(O)cc2=O)cc1,.,-,.,.,-,.,.,.,.
CCOc1ccc(/C=C/C(O)=C2/C(=O)NC3(C)CC2c2ccccc2O3)cc1OC (centres undefined),-,60,-,-,-,27,49,-,-
O=C(c1cc([N+](=O)[O-])ccc1N1CCOCC1)N1CCN(c2ccccc2)CC1,-,-,-,-,-,.,.,.,.
NS(=O)(=O)c1ccc(CCNC(=O)c2ccc3c(c2)N(Cc2ccccc2)CCS3)cc1,-,83,-,-,-,39,62,-,-
CC1CC1c1ccc(/C=C(\C#N)C(=O)Nc2ccc(Cl)cc2)o1 (centres undefined),-,52.3,-,-,-,-,-,-,-
CC(C)c1ccc(NS(=O)(=O)c2ccc(Cl)nc2)cc1,-,-,-,-,-,.,.,.,.
COc1ccccc1-c1cccc(-c2nc(C(=O)Nc3nccs3)cc3c2[C@H](CCO)N(C(C)=O)C3)c1,.,71,-,.,-,30,51,-,-
CC(C)(C)OC(=O)NCc1ccc(NC(=O)c2nc[nH]c2C(=O)NCCNC(=O)c2[nH]cnc2C(=O)Nc2ccc(CNC(=O)OC(C)(C)C)cc2)cc1,.,.,-,-,.,.,.,.,.
O=C(NCc1ccc(F)cc1)c1cc(C2CCCCN2S(=O)(=O)Cc2ccccc2)on1 (centres undefined),.,-,-,.,-,.,.,.,.
Oc1ccc(Cl)cc1CNCc1ccc(C(F)(F)F)cc1,.,-,-,-,-,.,.,.,.
CN(CC(=O)Nc1cccc(F)c1)C(=O)/C=C/c1ccc2ccccc2n1,-,-,-,-,-,.,.,.,.
C[C@@H]1CN([C@@H](C)CO)C(=O)c2cc(NC(=O)C3CCCCC3)ccc2O[C@@H](C)CCCCO[C@@H]1CN(C)C(=O)CCCN(C)C,.,-,-,-,-,.,.,.,.
CCc1c(-c2ccc(F)cc2)ncn1CCc1ccccc1OC,.,-,.,.,-,.,.,.,.
COc1ccc(-c2cc(=O)c3cccc(CC(=O)O)c3o2)cc1,.,-,.,.,-,.,.,.,.
CN(C)c1nc(Nc2ccc(Cl)cc2)nc(OCC#N)n1,-,58,-,-,-,-,-,-,-
C[C@H](CO)N1C[C@H](C)[C@@H](CN(C)CC2CC2)Oc2c(NC(=O)C3CC3)cccc2C1=O,.,-,-,-,-,.,.,.,.
SMILES,GPR7 antagonist,TAAR1 antag,MPTP inh,DAGLB inh,TAAR1 ag,nonsel antag count,TAAR1 antag conf,Ga16 nonsel ag,TAAR1 ag count
CC(=O)c1cccc(OCC(=O)Nc2ccccc2N2CCOCC2)c1,.,51,-,-,-,-,-,-,-
O=C1NC[C@@H](c2ccccc2)OC(=O)[C@H](Cc2ccc(F)cc2)C/C=C\C[C@H]1CC(=O)N(CCO)Cc1ccccc1,.,68,-,-,-,30,-,-,-
COc1ccc(NC(=O)c2cc(-c3ccc(F)cc3OC)n[nH]2)c(OC)c1,.,66,-,.,-,32,-,-,-
O=C1N[C@H](Cc2ccccc2)COC(=O)[C@H](Cc2ccc(F)cc2)C/C=C\C[C@@H]1CC(=O)N(CCO)Cc1ccccc1,.,54,-,-,-,32,49,12,-
O=C(CN1CCN(S(=O)(=O)c2ccc(F)c(F)c2)CC1)Nc1ccccc1C(=O)NC1CC1,.,49,-,-,-,22,-,-,-
CC(C)OC(=O)Nc1ccc(-c2ccc(NC(=O)OC(C)C)cc2Cl)c(Cl)c1,-,-,-,-,-,.,.,.,.
CCN(CC)CCNc1ccc(CO)c2oc3ccccc3c(=O)c12,.,-,-,-,-,.,.,.,.
COc1ccc(CN2C(=O)C(CC(=O)NCc3cccs3)CC(C(=O)N(C(C)C)C(C)C)=C2C)cc1 (centres undefined),.,-,-,-,-,.,.,.,.
COc1ccccc1C#CC1=CC(=O)CC(C)(C)C1,.,-,-,-,-,.,.,.,.
Cc1ccccc1C(C(=O)NCc1ccccc1)N(Cc1ccco1)C(=O)c1ccccn1 (centres undefined),-,50,-,-,-,27,-,-,-
Cc1ccc(S(=O)(=O)NCCNC(=O)c2ccccc2)cc1,-,-,-,-,-,.,.,.,.
COc1ccc(CCNC(=O)c2cc(-c3ccccc3)c(N3CCOCC3)s2)cc1OC,.,67,-,-,-,25,-,-,-
CCN(C[C@H]1N[C@@](C)(C(=O)OC)[C@H]2C(=O)N(Cc3ccccc3)C(=O)[C@@H]12)C(=O)COC,.,-,-,-,-,.,.,.,.
CC1(C(=O)Nc2cnc3ccccc3c2)CCN1Cc1ccc(-c2ccccc2)o1 (centres undefined),.,-,-,.,-,.,.,.,.
CCOC(=O)C1=CN(Cc2cccc(-c3ccc(Cl)nc3)c2)S(=O)(=O)N(C)C1C (centres undefined),.,63,-,-,-,-,-,-,-
Oc1ccc(/C=N/Nc2cc(N3CCCC3)nc(N3CCCC3)n2)cc1,-,-,-,-,-,.,.,.,.
